Converted amounts (≈) assume the structure as drawn.
System: Mycobacterium tuberculosis
Assay: Antitubercular activity against Mycobacterium tuberculosis H37Rv by agar dilution method
Assay type: functional
Procedure, shortened: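 Twofold serial dilutions of compound incorporated into Middlebrook 7H11 agar with OADC supplement, in duplicate wells, at final 12.5, 6.25, 3.125 and 1.56 µg/mL. A known CFU of H37Rv culture was spread on the agar surface, and plates were incubated at 37 °C in 5% CO2. MIC was taken as the lowest concentration giving complete inhibition of colonies.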

Question: `COc1ccc(C(c2cccs2)c2ccccc2OCCN2CCCCC2)cc1` (configuration not stated) was tested. Which MIC did it give?
Answer: The MIC was greater than 12.5 µg/mL.

Question: With `COc1ccc(C(c2cccs2)c2ccccc2OCCN2CCCCCC2)cc1` (configuration not stated) as the compound, how does the MIC read?
Answer: Its MIC is greater than 12.5 µg/mL.

Question: How did the MIC turn out when `COc1ccc(C(c2cccs2)c2ccccc2OCCN2CCCC2)cc1` (configuration not stated) was run?
Answer: Its MIC is greater than 12.5 µg/mL.

Question: Which MIC does the source give for `CSc1ccc(C(c2ccc(O)cc2)c2cccs2)cc1` (configuration not stated) here?
Answer: The MIC was greater than 12.5 µg/mL.

Question: With `COc1cccc(C(c2ccc(O)cc2)c2cccs2)c1` (configuration not stated) as the compound, how does the MIC read?
Answer: Its MIC is greater than 12.5 µg/mL.

Question: With `COc1ccc(C(c2ccc(OCC(O)CN3CCN(Cc4ccccc4)CC3)cc2)c2cccs2)cc1` (configuration not stated) as the compound, how does the MIC read?
Answer: The MIC was greater than 12.5 µg/mL.

Question: With `COc1ccc(C(c2ccc(OCC(O)CN3CCN(c4ccccn4)CC3)cc2)c2cccs2)cc1` (configuration not stated) as the compound, how does the MIC read?
Answer: Its MIC is greater than 12.5 µg/mL.

Question: `COc1ccc(C(c2ccc(OCC(O)CNC3CCCCC3)cc2)c2cccs2)cc1` (configuration not stated) was tested. Which MIC did it give?
Answer: Its MIC is 12.5 µg/mL (≈ 27.7 µM).

Question: With `COc1ccc(C(c2ccc(OCC(O)CN3CCCCC3)cc2)c2cccs2)cc1` (configuration not stated) as the compound, how does the MIC read?
Answer: Its MIC is 12.5 µg/mL (≈ 28.6 µM).

Question: For `COc1ccc(C(c2ccc(OCC(O)CNCCc3ccc(OC)c(OC)c3)cc2)c2cccs2)cc1` (configuration not stated), which MIC is on record?
Answer: The MIC was greater than 12.5 µg/mL.

Question: With `Clc1ccc(C(c2ccc(OCCN3CCOCC3)cc2)c2cccs2)cc1` (configuration not stated) as the compound, how does the MIC read?
Answer: The MIC was 12.5 µg/mL (≈ 30.2 µM).

Question: How did the MIC turn out when `CSc1ccc(C(c2ccc(OCCN3CCCCCC3)cc2)c2cccs2)cc1` (configuration not stated) was run?
Answer: Its MIC is 3.12 µg/mL (≈ 7.13 µM).

Question: With `COc1ccc(C(c2ccc(OCCN3CCCCCC3)cc2)c2cccs2)cc1` (configuration not stated) as the compound, how does the MIC read?
Answer: The MIC was 12.5 µg/mL (≈ 29.6 µM).

Question: Which MIC does the source give for `CCN(CC)CCOc1ccc(C(c2cccc(OC)c2)c2cccs2)cc1` (configuration not stated) here?
Answer: Its MIC is 3.12 µg/mL (≈ 7.89 µM).

Question: `COc1cccc(C(c2ccc(OCCN(C)C)cc2)c2cccs2)c1` (configuration not stated) was tested. Which MIC did it give?
Answer: Its MIC is 12.5 µg/mL (≈ 34 µM).

Question: Which MIC does the source give for `COc1cccc(C(c2ccc(OCCN3CCCCCC3)cc2)c2cccs2)c1` (configuration not stated) here?
Answer: Its MIC is 3.12 µg/mL (≈ 7.4 µM).

Question: For `COc1ccc(C(c2ccc(OCCN(C)C)cc2)c2cccs2)cc1` (configuration not stated), which MIC is on record?
Answer: The MIC was 12.5 µg/mL (≈ 34 µM).

Question: With `CSc1ccc(C(c2ccc(OCCN3CCOCC3)cc2)c2cccs2)cc1` (configuration not stated) as the compound, how does the MIC read?
Answer: Its MIC is greater than 12.5 µg/mL.

Question: How did the MIC turn out when `COc1ccc(C(c2ccc(OCC(O)CN3CCCC3)cc2)c2cccs2)cc1` (configuration not stated) was run?
Answer: Its MIC is greater than 12.5 µg/mL.

Question: With `COc1ccc(C(c2ccc(OCC(O)CN3CCSCC3)cc2)c2cccs2)cc1` (configuration not stated) as the compound, how does the MIC read?
Answer: Its MIC is greater than 12.5 µg/mL.

Question: `Oc1ccc(C(c2ccc(Cl)cc2)c2cccs2)cc1` (configuration not stated) was tested. Which MIC did it give?
Answer: The MIC was greater than 12.5 µg/mL.

Question: With `COc1ccc(C(c2cccs2)c2ccccc2OCCN(C)C)cc1` (configuration not stated) as the compound, how does the MIC read?
Answer: Its MIC is greater than 12.5 µg/mL.

Question: `COc1ccc(C(c2ccc(OCC(O)CN3CCN(C)CC3)cc2)c2cccs2)cc1` (configuration not stated) was tested. Which MIC did it give?
Answer: Its MIC is greater than 12.5 µg/mL.

Question: With `COc1ccc(C(c2ccc(OCC(O)CNCCCN3CCOCC3)cc2)c2cccs2)cc1` (configuration not stated) as the compound, how does the MIC read?
Answer: Its MIC is greater than 12.5 µg/mL.

Question: For `COc1ccc(C(c2ccc(OCCN3CCOCC3)cc2)c2cccs2)cc1` (configuration not stated), which MIC is on record?
Answer: The MIC was greater than 12.5 µg/mL.

Question: Which MIC does the source give for `CCN(CC)CCOc1ccc(C(c2ccc(Cl)cc2)c2cccs2)cc1` (configuration not stated) here?
Answer: The MIC was 3.12 µg/mL (≈ 7.8 µM).

Question: Which MIC does the source give for `CCN(CC)CCOc1ccc(C(c2ccc(SC)cc2)c2cccs2)cc1` (configuration not stated) here?
Answer: Its MIC is 3.12 µg/mL (≈ 7.58 µM).

Question: How did the MIC turn out when `CCN(CC)CCOc1ccccc1C(c1ccc(OC)cc1)c1cccs1` (configuration not stated) was run?
Answer: Its MIC is greater than 12.5 µg/mL.

Question: Which MIC does the source give for `COc1ccc(C(c2ccc(O)cc2)c2cccs2)cc1` (configuration not stated) here?
Answer: The MIC was 3.12 µg/mL (≈ 10.5 µM).

Question: `CSc1ccc(C(c2ccc(OCCN(C)C)cc2)c2cccs2)cc1` (configuration not stated) was tested. Which MIC did it give?
Answer: The MIC was greater than 12.5 µg/mL.

Question: For `CCN(CC)CCOc1ccc(C(c2ccc(OC)cc2)c2cccs2)cc1` (configuration not stated), which MIC is on record?
Answer: The MIC was 6.25 µg/mL (≈ 15.8 µM).

Question: With `COc1cccc(C(c2ccc(OCCN3CCOCC3)cc2)c2cccs2)c1` (configuration not stated) as the compound, how does the MIC read?
Answer: Its MIC is 12.5 µg/mL (≈ 30.5 µM).

Question: Which MIC does the source give for `COc1ccc(C(c2ccc(OCC(O)CNCCCn3ccnc3)cc2)c2cccs2)cc1` (configuration not stated) here?
Answer: Its MIC is greater than 12.5 µg/mL.

Question: How did the MIC turn out when `CCN(CC)CCCNCC(O)COc1ccc(C(c2ccc(OC)cc2)c2cccs2)cc1` (configuration not stated) was run?
Answer: The MIC was greater than 12.5 µg/mL.

Question: Which MIC does the source give for `CN(C)CCOc1ccc(C(c2ccc(Cl)cc2)c2cccs2)cc1` (configuration not stated) here?
Answer: Its MIC is 6.25 µg/mL (≈ 16.8 µM).

Question: For `NNC(=O)c1ccncc1` [ISONIAZID], which MIC is on record?
Answer: Its MIC is 0.05 µg/mL (≈ 0.365 µM).

Question: `CO[C@H]1/C=C/O[C@@]2(C)Oc3c(C)c(O)c4c(O)c(c(/C=N/N5CCN(C)CC5)c(O)c4c3C2=O)NC(=O)/C(C)=C\C=C\[C@H](C)[C@H](O)[C@@H](C)[C@@H](O)[C@@H](C)[C@H](OC(C)=O)[C@@H]1C` [RIFAMPIN] was tested. Which MIC did it give?
Answer: Its MIC is 0.1 µg/mL (≈ 0.122 µM).
